# Data taken from ChEMBL document CHEMBL1154198, “Chemical genetics of Plasmodium falciparum” (Nature, 2010).
# Legend:
# Toxoplasma gondii = assay: ST_JUDE: Growth inhibition of to Toxoplasma gondii, in human U-2OS cells, as measured by luciferase.; format: functional, organism-based; conditions: RH, U2OS
# In short: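 T. gondii parasites engineered to express luciferase; drug sensitivity read by luminescence.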
# [1] = ST_JUDE: Cytotoxicity using luciferase to measure ATP as an indicator of the viability of human Burkitt''s lymphoma lymphoblast cells (Raji); format: toxicity, cell-based
# [2] = ST_JUDE: Cytotoxicity using luciferase to measure ATP as an indicator of the viability of human epithelial hepatocellular carcinoma cells (HepG2); format: toxicity, cell-based
# Plasmodium falciparum [3] = assay: ST_JUDE: Cytotoxicity against Plasmodium falciparum Dd2; format: functional, organism-based
# Plasmodium falciparum [4] = assay: ST_JUDE: Plasmodium falciparum 3D7 EC50 (uM) as measured by SYBR green dye; format: functional, organism-based
# Leishmania major = assay: ST_JUDE: Cytotoxicity using Alamar Blue to measure viability of Leishmania major; format: functional, organism-based
# In short: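 L. major promastigotes; drug susceptibility read with Alamar Blue.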
# Plasmodium falciparum [5] = assay: ST_JUDE: Cytotoxicity against Plasmodium falciparum D10 transfected with yeast DHOD; format: functional, organism-based
# Plasmodium falciparum [6] = assay: ST_JUDE: Cytotoxicity against Plasmodium falciparum SB-A6; format: functional, organism-based
# Plasmodium falciparum [7] = assay: ST_JUDE: Plasmodium falciparum K1 EC50 (uM) as measured by SYBR green dye; format: functional, organism-based
# [8] = ST_JUDE: Cytotoxicity using luciferase to measure ATP as an indicator of the viability of human epithelial embryonic kidney cells (HEK293); format: toxicity, cell-based
# [9] = ST_JUDE: Cytotoxicity using luciferase to measure ATP as an indicator of the viability of human foreskin fibroblast cells (BJ); format: toxicity, cell-based
# Plasmodium falciparum [10] = assay: ST_JUDE: Cytotoxicity against Plasmodium falciparum W2; format: functional, organism-based
# Plasmodium falciparum [11] = assay: ST_JUDE: Cytotoxicity against Plasmodium falciparum V1/S; format: functional, organism-based
# Plasmodium falciparum [12] = assay: ST_JUDE: Cytotoxicity against Plasmodium falciparum K1; format: functional, organism-based
# In short: (§1)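 Asexual P. falciparum grown in human erythrocytes, exposed to compounds for 72 h, and growth read as the DNA quantity in treated versus control cultures. Dose-response run at 12 concentrations from 10 μM to 5 nM.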
# Plasmodium falciparum [13] = assay: ST_JUDE: Cytotoxicity against Plasmodium falciparum 3D7; format: functional, organism-based; in short: as §1
# Trypanosoma brucei = assay: ST_JUDE: Cytotoxicity using luciferase to measure ATP as an indicator of the viability of Trypanosoma brucei; format: functional, organism-based
EC50 (Plasmodium falciparum [4]) [µM],EC50 (Plasmodium falciparum [7]) [µM],Compound,EC50 (Toxoplasma gondii) [µM],EC50 [1] [µM],EC50 [2] [µM],EC50 (Plasmodium falciparum [3]) [µM],EC50 (Leishmania major) [µM],EC50 (Plasmodium falciparum [5]) [µM],EC50 (Plasmodium falciparum [6]) [µM],EC50 [8] [µM],EC50 [9] [µM],EC50 (Plasmodium falciparum [10]) [µM],EC50 (Plasmodium falciparum [11]) [µM],EC50 (Plasmodium falciparum [12]) [µM],EC50 (Plasmodium falciparum [13]) [µM],EC50 (Trypanosoma brucei) [µM]
0.119,0.17,COc1ccccc1Cn1ccnc1SCC(=O)Nc1cc(C(F)(F)F)ccc1Cl,> 21.4,> 39.1,> 39.1,0.246,> 16.7,> 10,> 10,> 39.1,> 39.1,2.67,0.288,0.252,0.19,12.1
0.285,0.367,CCc1nc2nc(C)cc(Nc3ccc(I)cc3)n2n1,> 21.6,> 39.5,> 39.5,0.456,> 16.9,> 10.1,> 10.1,> 39.5,> 39.5,0.595,1.16,0.641,0.347,> 37.8
1.69,0.707,CC[n+]1c(/C=C/c2ccc(N(C)C)cc2)ccc2cc(OC)ccc21,> 12.7,0.529,2.99,0.174,0.0005,0.372,0.702,> 23.2,> 23.2,0.0922,0.43,0.471,0.247,0.343
3.1,2.52,CCCCCCCn1ccc(=N)cc1,> 28.2,10.8,> 51.4,2.73,> 22,3.84,4.17,> 51.4,> 51.4,> 13.2,10.3,2.31,2.19,> 49.3
0.661,1.07,COc1ccc(C2CC(=O)NC3=C2C(=O)CC(c2ccc(F)cc2)C3)cc1OC (centres undefined),> 22.7,> 41.4,> 41.4,1.13,> 17.7,1.85,2.09,> 41.4,> 41.4,1.49,1.99,1.19,1.44,> 39.7
1.59,0.893,CSc1ccc2ccccc2[n+]1C,> 20.3,> 37.1,> 37.1,1.53,> 15.9,1.11,1.2,> 37.1,> 37.1,3.21,1.83,0.588,0.59,> 35.6
0.497,0.182,Cc1ccccc1/N=C1\C=C(NS(=O)(=O)c2ccc(F)cc2)c2ccccc2C1=O,> 19.1,3.14,6.13,0.435,> 14.9,0.161,0.303,6.29,5.88,0.216,0.114,0.0981,0.221,0.946

# Further lines, the compound ahead of its results:
Compound,EC50 (Plasmodium falciparum [4]) [µM],EC50 (Plasmodium falciparum [7]) [µM],EC50 (Toxoplasma gondii) [µM],EC50 [1] [µM],EC50 [2] [µM],EC50 (Plasmodium falciparum [3]) [µM],EC50 (Leishmania major) [µM],EC50 (Plasmodium falciparum [5]) [µM],EC50 (Plasmodium falciparum [6]) [µM],EC50 [8] [µM],EC50 [9] [µM],EC50 (Plasmodium falciparum [10]) [µM],EC50 (Plasmodium falciparum [11]) [µM],EC50 (Plasmodium falciparum [12]) [µM],EC50 (Plasmodium falciparum [13]) [µM],EC50 (Trypanosoma brucei) [µM]
c1ccc(CCNc2ccnc3cc4ccccc4cc23)cc1,0.121,0.191,> 17,9.53,1.32,0.15,> 13.3,1,0.171,7.19,6.62,0.674,0.833,0.671,0.267,2.88
CCN1/C(=C/c2cccc[n+]2C)C=Cc2cc(C)ccc21,0.439,0.325,> 17.6,> 32.2,> 32.2,1.7,0.107,1.54,2.05,> 32.2,> 32.2,> 8.27,> 8.27,1.89,1.5,7.21
CCOC(=O)c1cccc(NC(=O)CC2C(=O)N(c3ccc(F)cc3)C(=O)N2CCC(C)C)c1 (centres undefined),0.593,1.16,> 23.8,> 43.4,> 43.4,0.635,> 18.6,0.95,1.06,> 43.4,> 43.4,> 11.1,1.07,> 11.1,0.945,11.8
CCOc1cc(C2CC(=O)NC3=C2C(=O)CC(c2cc(OC)ccc2OC)C3)ccc1O (centres undefined),1.07,1.28,> 22.4,> 40.9,> 40.9,1.38,> 17.5,1.14,1.13,> 40.9,> 40.9,1.98,1.66,1.09,1.05,> 39.2
Fc1ccc(Nc2nc(NCc3ccccc3)c3ccccc3n2)cc1,0.901,0.781,> 22.3,13.7,6.78,0.644,0.0024,0.868,0.321,16.8,15.2,3.54,2.58,0.962,0.626,7.89
COCCO/C(O)=C1\C(C)=NC2=C(C(=O)CC(c3ccc(OC)c(OC)c3)C2)C1c1ccc(F)cc1 (centres undefined),0.253,0.0946,> 23.2,> 42.4,> 42.4,0.526,> 18.2,2.99,2.67,> 42.4,> 42.4,0.47,1.62,0.517,0.74,17.4
CCOC(=O)C1=C(C)N=c2s/c(=C\c3cc(Cl)ccc3O)c(=O)n2C1c1ccc(N(C)C)cc1 (centres undefined),> 15,1,> 9.98,> 18.2,> 18.2,1.82,> 7.8,> 4.68,2.69,> 18.2,> 18.2,> 4.68,0.235,0.446,> 4.68,6.2
COc1ccc(C2CC3=NC(C)=C(C(=O)OC(C)C)C(c4ccccc4Cl)C3=C(O)C2)cc1OC (centres undefined),0.0358,0.0178,14.6,> 41.2,> 41.2,0.0582,> 17.6,0.0455,0.035,> 41.2,> 41.2,0.0406,0.0876,0.0538,0.087,6.77
CCOc1ccc2nc(C)cc(Nc3ccc(Cl)cc3)c2c1,0.444,1.34,> 21.7,19.8,7.26,0.577,0.379,0.536,0.295,21.2,8.78,0.755,2.77,4.08,1.07,8.1
C#CC[n+]1ccn2c(C)ccc2c1CC,> 15,1.38,> 27.3,40.7,> 49.8,1.54,> 21.3,> 12.8,2.53,> 49.8,> 49.8,3.44,> 12.8,1.42,1.68,> 47.7
Cc1ccc(NC(=O)c2c(I)cnn2C)cc1[N+](=O)[O-],0.705,1.05,> 25.1,> 45.7,> 45.7,0.822,> 19.6,> 11.7,> 11.7,> 45.7,> 45.7,0.583,3.73,> 11.7,0.769,> 43.9
Cc1ccc(C2(c3ccc(C)cc3)CC2C(=O)Nc2ccc([N+](=O)[O-])cc2O)cc1 (centres undefined),0.658,0.582,> 21.1,10.6,10.7,2.09,> 16.5,1.6,1.83,11.4,11,1.83,1.26,0.741,1.01,4.78
